This excerpt belongs to a sample that is enriched for hits.
GASC1 inh – inhibitors of human demethylase GASC-1 KDM4C; GST-KDM4C 2-372, H3K9me3 peptide, LANCE TR-FRET; inhibition, % at 12.5 µM; actives 0.15% (n = 96,000); AID 720574;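 active = mean replicate inhibition above about 25%, with at least 55% of replicates also reaching it, limit read from the data, passing the limit was not always enough; inconclusive = only one of those two conditions met; inactive = neither condition met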
Target sequence (Q9H3R0 2-372 limits assumed): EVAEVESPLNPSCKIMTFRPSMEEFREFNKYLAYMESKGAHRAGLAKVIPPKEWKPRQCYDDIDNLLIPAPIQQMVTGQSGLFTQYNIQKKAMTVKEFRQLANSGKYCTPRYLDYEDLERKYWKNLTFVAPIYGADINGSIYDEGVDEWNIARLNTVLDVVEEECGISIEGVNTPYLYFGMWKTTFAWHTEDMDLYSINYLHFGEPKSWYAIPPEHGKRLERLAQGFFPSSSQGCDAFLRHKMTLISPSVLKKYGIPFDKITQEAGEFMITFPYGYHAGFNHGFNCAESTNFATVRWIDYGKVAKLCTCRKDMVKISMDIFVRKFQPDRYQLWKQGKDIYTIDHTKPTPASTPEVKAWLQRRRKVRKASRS
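Assay system: GST-GASC-1 enzyme fragment 2-372 | Amount: 10 nM enzyme | Medium: HEPES buffer, pH 7.5, plus ascorbate | Reagent: H3K9me3 peptide substrate, Fe(II), 2-oxoglutarate | Doses: Single-point compound screen | Incubation: 30 min demethylation and 1 h detection at room temperature | Measured by: LANCE TR-FRET, excitation 340 nm, emissions 618 and 671 nm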
IDH1 R132H inh – inhibitors of human IDH1 R132H | AID 624101 | IDH1 R132H reductase, diaphorase/resazurin fluorescence, 60 min | actives 0.18% (n = 70,000) | inhibition, % at 10 µM; in the data active = inhibition above about 34%; inconclusive = no clear call, values can overlap the other calls; inactive = below about 11%;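 note: 0% = DMSO and 100% = no enzyme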
T cruzi growth-1 – T. cruzi proliferation inhibition. T. cruzi beta-gal in NIH3T3, GalScreen luminescence, 90 h. inhibition, % at 8.34 µM. actives 5.9% (n = 77,000);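 active = mean inhibition above about 93%, with at least 55% of replicates each passing it, limit read from the data, passing the limit was not always enough; inconclusive = only one of those two conditions holds; inactive = neither condition holds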
T cruzi growth-2 – inhibitors of T. cruzi proliferation; inhibition, % at 8.35 µM; AID 651739; actives 72% (n = 5,600); T. cruzi beta-gal in NIH3T3, GalScreen luminescence, 90 h; shares compounds with T cruzi growth-1;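 active = mean replicate inhibition above about 95% and at least 55% of replicates individually reaching it, limit read from the data; inconclusive = only one of the two criteria is met; inactive = neither criterion is met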
T cruzi growth-3 – Trypanosoma cruzi proliferation inhibition | shares compounds with T cruzi growth-1 | T. cruzi beta-gal in NIH3T3, GalScreen luminescence, 90 h | inhibition, % at 2.09 µM | actives 21% (n = 5,600);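 active = mean inhibition above about 95%, with at least 55% of replicates also reaching it, limit read from the data; inconclusive = meets just one of the two conditions; inactive = meets neither condition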;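 note: plate controls were neutral control median for no effect and positive control median for full effect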
3T3 cytotox – NIH/3T3 (mouse) viability loss; shares compounds with T cruzi growth-1; NIH/3T3 viability, CellTiter-Glo ATP luminescence, 90 h; cytotoxicity (signal decrease), % at 8.35 µM; actives 14% (n = 5,600); AID 651742;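 active = mean signal decrease across replicates above about 35% based on untreated-well scatter, with enough replicates individually passing, limit read from the data; inconclusive = no rule stated though some were filed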;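 note: 0% = median of neutral control wells and 100% = median of positive control wells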
3T3 cytotox 2 – cytotoxicity in mouse NIH/3T3 fibroblasts | NIH/3T3 viability, CellTiter-Glo ATP luminescence, 90 h | shares compounds with T cruzi growth-1 | inhibition, % at 24.9 µM | AID 651744 | actives 56% (n = 5,600);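 active = mean loss of cell viability signal at or above a set limit, and enough replicates individually reaching it; inconclusive = meets only the mean limit or only the replicate share; inactive = meets neither condition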;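 note: 0% = median of neutral control wells and 100% = median of positive control wells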
The depositor's hits bear a star; ? = inconclusive; . = not tested or not shown; + = active, no number.

SMILES	GASC1 inh	IDH1 R132H inh	T cruzi growth-1	T cruzi growth-2	T cruzi growth-3	3T3 cytotox	3T3 cytotox 2
CN1c2ccc(-c3cccc(C#N)c3)cc2[C@H]2[C@H](CCN2C(=O)C2CC2)[C@H]1CO	0	.	.	.	.	.	.
CCC(=O)N1CC[C@H]2[C@H](CO)Nc3ccc(C#Cc4ccc(OC)cc4)cc3[C@H]21	0	.	.	.	.	.	.
OC[C@H]1[C@@H](c2ccc(C#CC3(O)CCCC3)cc2)[C@H]2CN(Cc3cccnc3)CCCCN21	1	.	103*	49	-43	2	4
CCCCn1c(CSc2ccccn2)cn(-c2nnc(C(C)(C)C)s2)c1=O	.	-2	.	.	.	.	.
COC(=O)CCC(=O)Nc1ccc(C#N)cc1	.	0	.	.	.	.	.
CCCN1C[C@H](C)[C@H](OC)CN(C)C(=O)c2ccc(NS(=O)(=O)c3cn(C)cn3)cc2OC[C@@H]1C	0	0	28	.	.	.	.
Cc1ccc(-c2ccc3c(c2)O[C@@H](CN(C)C(=O)C2CCCCC2)[C@H](C)CN([C@@H](C)CO)S3(=O)=O)cc1	-3	.	120*	108*	?	32	97*
COc1ccc(Br)cc1CNCCN1CCOCC1	.	1	.	.	.	.	.
CC(=O)N1[C@@H]2c3ccc(C4=CCCCC4)c(=O)n3C[C@H]1[C@H](CO)[C@H]2C(=O)N[C@@H](C)c1ccccc1	-2	.	+	-46	-59	3	2
O=C(Nc1ccccc1)N1CCCCN2[C@H](C1)[C@H](c1ccc(C#Cc3ccccc3)cc1)[C@@H]2CO	0	.	106*	104*	45	10	39*
CC(Sc1nc(=O)cc(N)n1-c1ccccc1)C(=O)Nc1ccc(Cl)cc1 (stereo unspecified)	.	1	.	.	.	.	.
CC(=O)NC(=O)C1C=C2c3ccccc3C=CC2OC1=Nc1ccc(C)cc1 (stereo unspecified)	.	-3	.	.	.	.	.
Cc1ccc(C(=O)C2C(=O)C(=O)N(CCN(C)C)C23C(=O)N(C)c2ccccc23)cc1 (stereo unspecified)	.	1	.	.	.	.	.
C[C@H]1CN([C@@H](C)CO)S(=O)(=O)c2ccc(-c3cccc(F)c3)cc2O[C@H]1CN(C)C(=O)c1cccc(F)c1	-2	-3	53	.	.	.	.
C[C@H]1CN([C@@H](C)CO)C(=O)CCCn2cc(nn2)CO[C@@H]1CN(C)C(=O)C1CC1	-1	-2	4	.	.	.	.
COc1ccc(OC)c(NC(=O)CN(c2ccc(F)c(Cl)c2)S(C)(=O)=O)c1	.	0	.	.	.	.	.
OC[C@@H]1[C@@H](c2ccc(C#Cc3ccccc3F)cc2)[C@@H]2CN(CC3CCOCC3)CCCCN12	-2	.	72	.	.	.	.
Cc1cc(C(F)(F)F)nn1CCCNC(=O)c1cc(-c2cccnc2)nc2ccc(Cl)cc12	.	3	.	.	.	.	.
C[C@@H]1CCCCO[C@H](CN(C)C(=O)C2CCCCC2)[C@H](C)CN([C@@H](C)CO)C(=O)c2cc(NC(=O)CCCCCC(=O)Nc3ccccc3N)ccc2O1	0	.	102	.	.	.	.
C[C@@H]1CN([C@@H](C)CO)C(=O)Cc2cc(N(C)C)ccc2O[C@H]1CN(C)Cc1ccc(Cl)c(Cl)c1	8	-1	107*	110*	64	11	107*
CC(C)C#Cc1ccc([C@H]2[C@@H](CO)N3CCCCN(C(=O)c4ccc(F)cc4)C[C@@H]23)cc1	-2	.	84	.	.	.	.
CC(C)CC#Cc1ccc([C@H]2[C@H]3CN(S(=O)(=O)c4ccc(F)cc4)CCCCN3[C@H]2CO)cc1	1	.	116*	111*	95	21	12
Cc1ccc(NC(=O)c2sc3ncn(CC(=O)Nc4sc5c(c4C#N)CCC5)c(=O)c3c2C)c(C)c1	.	0	.	.	.	.	.
Cc1noc(C)c1S(=O)(=O)N(C)C[C@H]1OCCCC[C@@H](C)Oc2ccc(NS(=O)(=O)c3ccc(F)cc3)cc2C(=O)N([C@@H](C)CO)C[C@H]1C	1	.	97*	103*	81	-16	8
Cc1ccccc1NC(=O)CSc1nnc(-c2ccc(C(C)(C)C)cc2)n1C	.	0	.	.	.	.	.
SMILES	GASC1 inh	IDH1 R132H inh	T cruzi growth-1	T cruzi growth-2	T cruzi growth-3	3T3 cytotox	3T3 cytotox 2
O=C(O)COc1ccc(S(=O)(=O)NC2CCCCC2)cc1Cl	.	0	.	.	.	.	.
C[C@H](CO)N1C[C@H](C)[C@H](CN(C)S(=O)(=O)c2ccccc2)Oc2ncc(C#Cc3ccccc3F)cc2C1=O	-1	0	113*	104*	50	11	55*
CCCC(=O)Nc1ccc2c(c1)C(=O)N(C)[C@H]1CC[C@@H](CC(=O)NCCN3CCCCC3)O[C@H]1CO2	0	.	99*	98*	95	15	1
C[C@H](CO)N1C[C@H](C)[C@@H](CN(C)Cc2ccccc2)Oc2cc(C#CCN(C)C)ccc2S1(=O)=O	2	-1	94	.	.	.	.
O=C(CSC1CC(=O)N(c2cc(Cl)cc(Cl)c2)C1=O)Nc1ccccc1F (stereo unspecified)	.	2	.	.	.	.	.
C=C1C(=O)O[C@@H]2CC=C(CCC(C)O)C(C)C[C@@H]12 (stereo partly specified)	.	0	.	.	.	.	.
CN(C)C(=O)c1cccc(-c2ccc([C@H]3[C@@H](CO)N4CCCCN(C(=O)C5CCC5)C[C@@H]34)cc2)c1	1	.	105*	91	83	-1	8
O=C(CN1CCOCC1)N1CC[C@H]2[C@H](CO)Nc3ccc(-c4ccc(F)cc4)cc3[C@H]21	-1	.	86	.	.	.	.
Cc1ccc(N(C(C)C(=O)Nc2c(C)cc(C)cc2C)S(C)(=O)=O)cc1 (stereo unspecified)	.	6	.	.	.	.	.
C[C@@H]1CCCCO[C@H](CN(C)C(=O)Nc2ccc(C(F)(F)F)cc2)[C@@H](C)CN([C@H](C)CO)C(=O)c2cc(NS(=O)(=O)c3ccccc3)ccc2O1	0	-4	82	.	.	.	.
CCCNC(=O)[C@H]1[C@H](CO)[C@H]2Cn3c(ccc(C4=CCCCC4)c3=O)[C@H]2N1Cc1ccccc1F	2	.	103*	106*	5	1	?
COc1ccccc1CN1[C@@H]2Cn3c(ccc(C4=CCCC4)c3=O)[C@H]1[C@@H](C(=O)N(C)C)[C@@H]2CO	2	.	56	.	.	.	.
O=C(O)CC(Cc1ccccc1)C(=O)Nc1ccc(Cl)c(Cl)c1 (stereo unspecified)	.	0	.	.	.	.	.
C[C@@H]1CCCCO[C@@H](CN(C)S(=O)(=O)c2cccs2)[C@H](C)CN([C@@H](C)CO)C(=O)c2cc(NC(=O)Nc3ccc(C(F)(F)F)cc3)ccc2O1	1	.	100*	105*	114*	5	-8
Cc1cccc(-n2c(N)cc(=O)nc2SCC(=O)N(c2ccccc2)c2ccccc2)c1	.	1	.	.	.	.	.
C[C@@H]1CN([C@@H](C)CO)S(=O)(=O)c2ccc(Br)cc2O[C@H]1CN(C)Cc1ccccc1	1	0	99*	92	85	32	104*
C/C=C1\C(O[C@@H]2O[C@H](CO[C@@H]3O[C@H](CO)[C@@H](O)[C@H](O)[C@H]3O)[C@@H](O)[C@H](O)[C@H]2O)OC=C(C(=O)OC)C1CC(=O)OCCc1ccc(O)cc1 (stereo partly specified)	.	2	.	.	.	.	.
C[C@@H]1CN([C@H](C)CO)C(=O)c2cccc(NC(=O)Nc3ccc4c(c3)OCO4)c2O[C@H]1CN(C)Cc1ccc(Cl)c(Cl)c1	-1	.	?	101*	80	21	25*
c1ccc(CSc2nnc3n(CCOc4ccccc4)c4ccccc4n23)cc1	.	1	.	.	.	.	.

Compound activity from PubChem.
